Consider 1 protein from ChEMBL document CHEMBL1145492, “Comparison of the phosphorylation of 4'-ethynyl 2',3'-dihydro-3'-deoxythymidine with that of other anti-human immunodeficiency virus thymidine analogs” (Antimicrob Agents Chemother, 2007).

Substrate in series [1]: Cc1cn([C@H]2C[C@H](O)[C@@H](COP(=O)(O)O)O2)c(=O)[nH]c1=O
Description: (§1) Activity for human recombinant TMP kinase. The method, boiled down: (§2)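 Substrate ranges were TMP 6.25–100 μM and analog MPs 6.25–250 μM. Reactions were stopped at various times with TCA and neutralized with trioctylamine/trichlorotrifluoroethane. Km and kcat came from Lineweaver-Burk plots. Relative efficiency is kcat/Km with D4TMP as 100%. Mean ± SD of three experiments.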

Substrate in series [2]: Cc1cn([C@H]2C=C[C@@H](COP(=O)(O)O)O2)c(=O)[nH]c1=O
The series is described as §1. Summed up: as §2

Substrate in series [3]: Cc1cn([C@H]2C[C@H](N=[N+]=[N-])[C@@H](COP(=O)(O)O)O2)c(=O)[nH]c1=O
The description is as §1. The method, boiled down:
as §2

B1: Thymidylate kinase (Homo sapiens), P23919 (protein)
chain: MAARRGALIVLEGVDRAGKSTQSRKLVEALCAAGHRAELLRFPERSTEIGKLLSSYLQKKSDVEDHSVHLLFSANRWEQVPLIKEKLSQGVTLVVDRYAFSGVAFTGAKENFSLDWCKQPDVGLPKPDLVLFLQLQLADAAKRGAFGHERYENGAFQERALRCFHQLMKDTTLNWKMVDASKSIEAVHEDIRVLSEDAIRTATEKPLGELWK
The Km is the concentration of substrate that gives half-maximal velocity. What is called kcat is the number of substrate molecules converted per active site and unit of time at saturation. Turning to B1, the figures for the Km in series [1], in series [2] and in series [3] were 8.3 µM, 22 µM and 7.6 µM, respectively. Further, the turnover number (kcat) is 1.8 s⁻¹ in series [1], 0.093 s⁻¹ in series [2] and 0.018 s⁻¹ in series [3].
